pIC50: −log10 of the molar value.
Legend:
[1] = system: SK-MEL-28; experiment: Tested in vitro for antineoplastic activity against MEL-28 (human melanoma) tumor cell line; type: functional, cell-based
Summary of the method: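 MEL-28 cells seeded at 2 × 10^4 cells/well in MEM–10% FCS containing graded compound concentrations. Incubated 4 days at 37 °C, 10% CO2, 98% humidity. Stained with crystal violet and inhibition judged against untreated controls, which were kept in exponential growth. Mean of duplicate wells.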

[2] = system: A549; experiment: In vitro cytotoxicity against A-549 (human lung carcinoma) cell line.; type: functional, cell-based
[3] = Selectivity index is the ratio of IC50 of P-388 cell line to that of HT-29; type: functional
[4] = system: P388; experiment: Tested in vitro for antineoplastic activity against P-388 (lymphoid neoplasm from DBA/2 mouse) tumor cell line; type: functional, cell-based
Summary of the method: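 P-388 cells seeded at 1 × 10^4 cells/well in MEM–10% FCS containing graded compound concentrations. Incubated 4 days at 37 °C, 10% CO2, 98% humidity. Inhibition scored by inverted microscopy against untreated controls, which were kept in exponential growth. Mean of duplicate wells.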

[5] = system: HT-29; experiment: In vitro cytotoxicity against HT-29 (human colon carcinoma) cell line.; type: functional, cell-based

Compound	pIC50 [1]	pIC50 ([2]; Homo sapiens, A549)	Selectivity index [3]	pIC50 [4]	pIC50 ([5]; Homo sapiens, HT-29)	pIC50 ([2]; a549)	pIC50 ([5]; ht-29)
COC(=O)[C@@H]1C(/C=N/c2cc(C)c(C)cc2N)=Cc2cc3c(cc2C1c1cc(OC)c(OC)c(OC)c1)OCO3 (stereo partly specified)	6.05	6.05	4.5	6.05	6.70	–	–
COC(=O)[C@@H]1C(/C=N/c2ccccc2)=Cc2cc3c(cc2C1c1cc(OC)c(OC)c(OC)c1)OCO3 (stereo partly specified)	5.92	7.70	25	6.30	7.70	–	–
CCC/N=C/C1=Cc2cc3c(cc2C(c2cc(OC)c(OC)c(OC)c2)[C@@H]1C(=O)OC)OCO3 (stereo partly specified)	–	6.96	110	5.96	8.00	–	–
COC(=O)[C@@H]1C(/C=N/c2nccs2)=Cc2cc3c(cc2C1c1cc(OC)c(OC)c(OC)c1)OCO3 (stereo partly specified)	6.60	6.60	8	6.70	7.60	–	–
COC(=O)[C@@H]1C(/C=N/CCO)=Cc2cc3c(cc2C1c1cc(OC)c(OC)c(OC)c1)OCO3 (stereo partly specified)	6.68	6.96	10	6.68	7.68	–	–
COC(=O)[C@@H]1C(/C=N/c2cc(OC)c(OC)c(OC)c2)=Cc2cc3c(cc2C1c1cc(OC)c(OC)c(OC)c1)OCO3 (stereo partly specified)	6.38	6.68	40	6.07	7.68	–	–
CC/N=C/C1=Cc2cc3c(cc2[C@@H](c2cc(OC)c(OC)c(OC)c2)[C@@H]1C(=O)OC)OCO3 (stereo in doubt; 5)	7.66	–	500	5.96	–	7.66	8.66
CC/N=C/C1=Cc2cc3c(cc2[C@@H](c2cc(OC)c(OC)c(OC)c2)[C@@H]1C(=O)OC)OCO3 (stereo in doubt; 11)	–	–	–	–	–	6.96	7.47

From ChEMBL document CHEMBL1148485, “Synthesis and biological evaluation of new selective cytotoxic cyclolignans derived from podophyllotoxin” (J Med Chem, 2004)
